From PubChem BioAssay
The source made the active and inactive calls.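 The calls were made as follows, unless noted: active = fluorescence slope higher than the sample average by over 3 SD (cut at about -0.22 in these data, passing the limit was not always enough); inactive = the rest.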

How the values were obtained:
[1] = inhibitors of TNFa-induced NFkB p65 translocation, primary screen, imaging, HUVEC, MLSMR starter and 10KST1 sets (AID 438;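 active = inhibition above 20% together with a positive visual image hit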;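 also: compound added about 3h40 before a 20 min TNFalpha stimulation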;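 as to inhibition: signal is the nuclear over cytoplasmic p65 intensity ratio per well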); conditions: HUVEC TNFa-induced p65 nuclear translocation; cell count: measured here: nuclei count (cytotoxicity indicator), at 2.08 µM; inhibition: at 2 µM, stronger effect = higher value, 0% TNFa-plus-vehicle, 100% no-TNFa wells
[2] = inhibitors of mutant huntingtin aggregation, primary screen, imaging, exon1htt(103Q)mCFP cells, high-content imaging (AID 483;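 active = visual image review flags a hit and inhibition of aggregation exceeds 20%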;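 also: compound exposure lasted 3 days before fixation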;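 as to nuclei count: percent of the per-plate median nuclei count of sample wells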); conditions: exon1htt(103Q)mCFP cell line, aggregate imaging, at 2 µM; inhibition of aggregation: stronger effect = higher value; nuclei count: measured here: cell count, toxicity
[3] = inhibitors of E-selectin induction by TNFa, primary screen, imaging, HUVEC, immunofluorescence, MLSMR starter and 10KST1 sets (AID 487;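 active = visually confirmed hit in the image check and inhibition above 20%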;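 as to inhibition: signal is fraction of cell area covered by stained E-selectin grains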;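 as to nuclei count: 100% = median nuclei count of all wells on the same plate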); conditions: HUVEC TNFalpha-induced E-selectin immunofluorescence imaging, at 2 µM; inhibition: stronger effect = higher value; nuclei count: measured here: cell number, toxicity
[4] = biological target: Voltage-gated potassium channel subunit beta-2 (Rattus norvegicus) (UniProt P62483); test: KvBeta enzyme negative modulators, primary screen, biochemical, NADPH fluorescence (AID 622); conditions: recombinant KvBeta, 4-cyanobenzaldehyde reduction, at 10 µM, stronger effect = higher value;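 also: slope of raw intensity against log time taken from 70 to 1610 s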
Sequence of Voltage-gated potassium channel subunit beta-2 (Rattus norvegicus) (P62483 whole entry, looked up): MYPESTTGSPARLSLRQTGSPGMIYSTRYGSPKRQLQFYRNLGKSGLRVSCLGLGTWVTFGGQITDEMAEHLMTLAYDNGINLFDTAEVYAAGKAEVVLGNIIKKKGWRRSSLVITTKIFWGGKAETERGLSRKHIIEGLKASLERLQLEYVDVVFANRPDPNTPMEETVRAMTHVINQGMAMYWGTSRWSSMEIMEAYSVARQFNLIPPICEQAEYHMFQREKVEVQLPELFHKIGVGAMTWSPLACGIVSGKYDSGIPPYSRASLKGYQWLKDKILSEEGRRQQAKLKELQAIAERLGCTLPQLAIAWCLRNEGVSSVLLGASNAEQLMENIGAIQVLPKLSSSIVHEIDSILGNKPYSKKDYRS

[5] = biological target: Voltage-gated potassium channel subunit beta-2 (Rattus norvegicus) (UniProt P62483); test: KvBeta positive modulators, primary screen, biochemical, NADPH fluorescence (AID 623;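 active = NADPH fluorescence slope more negative than the mean of all samples by about 3 SD, 99.7% confidence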;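 also: fluorescence intensity change per second fitted from 20 to 320 s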); conditions: Recombinant KvBeta, NADPH fluorescence decrease slope, 10 min; at 10 µM; stronger effect = lower value
[6] = biological target: Muscarinic acetylcholine receptor M4 (Homo sapiens) (UniProt P08173); test: compounds altering M4/GIRK thallium flux, either direction, primary screen, M4 allosteric agonist project, cell-based, HEK293 M4/GIRK, BTC-AM (AID 625;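 active = fluorescence slope after compound addition differing from the mean of all tested samples at 99.7% confidence, mostly higher but some lower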;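 also: thallium influx through GIRK channels coupled to M4 in HEK293 cells with BTC-AM dye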); conditions: at 10 µM, actives lie on both sides
Sequence of Muscarinic acetylcholine receptor M4 (Homo sapiens) (P08173 whole entry, looked up): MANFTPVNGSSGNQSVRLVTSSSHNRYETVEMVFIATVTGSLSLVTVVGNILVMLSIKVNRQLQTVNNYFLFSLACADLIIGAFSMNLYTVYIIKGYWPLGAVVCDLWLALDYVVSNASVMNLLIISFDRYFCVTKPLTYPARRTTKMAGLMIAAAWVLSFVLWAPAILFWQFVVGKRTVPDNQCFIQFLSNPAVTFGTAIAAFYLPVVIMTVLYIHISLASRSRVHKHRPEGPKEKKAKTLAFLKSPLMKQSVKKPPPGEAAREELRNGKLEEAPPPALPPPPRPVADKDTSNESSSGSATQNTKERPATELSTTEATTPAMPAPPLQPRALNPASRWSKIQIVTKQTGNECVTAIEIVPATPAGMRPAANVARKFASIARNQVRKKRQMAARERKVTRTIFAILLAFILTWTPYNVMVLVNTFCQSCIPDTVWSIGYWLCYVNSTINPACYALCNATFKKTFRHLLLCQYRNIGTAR
How it was run: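 Material – HEK293 cells with M4 receptor and GIRK channels · Buffer or medium – pH 7.3 thallium assay buffer · Doses – one dose, 10 µM final · Timing – cells overnight at 37 °C, BTC-AM loading 1 h, reads 2 min total · Measured by – kinetic fluorescence with BTC-AM dye · Controls – carbachol and DMSO controls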

[7] = inhibitors of Sendai virus-induced IRF3 signaling, primary screen, TLR/RLR signaling modifier project, cell-based, Sendai virus stimulus, luciferase, 10K MLSCN set (AID 602276;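 active = inhibition at or above 50% at 10 µM; inactive = inhibition below 50%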;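 also: firefly luciferase from ISG56 promoter only with Renilla not read in this screen; 0% = Sendai virus plus DMSO and 100% = medium plus DMSO without virus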); conditions: HEK293 RL24 IRF3 luciferase reporter, at 10 µM, stronger effect = higher value
[8] = inhibitors of poly I:C-induced TLR3 signaling, primary screen, cell-based, poly I:C stimulus, luciferase, 10K MLSCN set (AID 602277;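 active = inhibition of the reporter signal at or above 50%; inactive = inhibition below 50%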); conditions: HEK293-TLR3 RL24 IRF3 luciferase reporter, at 10 µM, stronger effect = higher value

SMILES | cell count [1] | inhibition [1] | inhibition of aggregation [2] | nuclei count [2] | inhibition [3] | nuclei count [3] | fluorescence slope [4] | NADPH fluorescence slope [5] | fluorescence slope [6] | inhibition [7] | inhibition [8]
CCn1cc(C(=O)N2CCN(C(=O)c3ccco3)CC2)c2cc(OC)c(OC)cc2c1=O | 235 | -2.3% (inactive) | -10% (inactive) | 105% | -55.5% (inactive) | 121% | -0.515 (inactive) | 8.7e-05 (inactive) | 0.00709 (inactive) | 13.9% (inactive) | 15.4% (inactive)
COc1cc(CC(=O)Nc2ncc(C)s2)cc(OC)c1OC | 524 | -6.7% (inactive) | 20.3% (inactive) | 78.3% | -68.3% (inactive) | 113% | -0.501 (inactive) | 7.8e-05 (inactive) | 0.00592 (inactive) | 19.3% (inactive) | 18.5% (inactive)
COc1ccccc1N1CCN(CCCNC(=O)Nc2ccccc2)CC1 | 377 | 8.7% (inactive) | 8.2% (inactive) | 96.1% | -129% (inactive) | 106% | -0.449 (inactive) | 1.8e-05 (inactive) | 0.00541 (inactive) | 15.3% (inactive) | 23.9% (inactive)
CCOC(=O)C1CCCN(C(=O)c2ccc(CS(=O)(=O)Cc3ccccc3C)o2)C1 (centres undefined) | 419 | 10.9% (inactive) | 19.5% (inactive) | 76.5% | -57.8% (inactive) | 93.9% | -0.595 (inactive) | 4.2e-06 (inactive) | 0.00695 (inactive) | -2.6% (inactive) | 5.13% (inactive)
Cc1cnnc2c1-c1nonc1CC2 | 347 | 2% (inactive) | -17.8% (inactive) | 109% | 5.6% (inactive) | 116% | -0.529 (inactive) | 3.9e-05 (inactive) | 0.00506 (inactive) | 17.8% (inactive) | 14.6% (inactive)
CSc1ccccc1NS(=O)(=O)c1ccccc1 | 558 | -1% (inactive) | -14.6% (inactive) | 96.9% | -8.2% (inactive) | 105% | -0.454 (inactive) | 1.4e-05 (inactive) | 0.00445 (inactive) | 13% (inactive) | 12.9% (inactive)
N#Cc1cn(CC(=O)N2CCCC2)c2ccccc12 | 391 | 3% (inactive) | -10.4% (inactive) | 108% | -18.5% (inactive) | 95.9% | -0.562 (inactive) | -6.6e-05 (inactive) | 0.00355 (inactive) | 17.7% (inactive) | 22.5% (inactive)
CC(C)CCNC(=O)NC(=O)CSc1nnc(-c2ccccc2Br)o1 | 538 | -16.6% (inactive) | 2% (inactive) | 104% | -32.9% (inactive) | 125% | -0.458 (inactive) | 2.9e-05 (inactive) | 0.0066 (inactive) | -3.6% (inactive) | 20.3% (inactive)
COC(=O)c1cc(OC)c(OC)cc1NC(=O)CC1CCCCC1 | 291 | -8.9% (inactive) | 0.4% (inactive) | 84.5% | 36.1% (inactive) | 73.5% | -0.558 (inactive) | -2.3e-05 (inactive) | 0.00549 (inactive) | 11.3% (inactive) | 11.2% (inactive)
